Tests used:
[1] = target: Protease (Human immunodeficiency virus 1) (UniProt Q9YQ12); experiment: Inhibition of HIV1 protease at 100 ug/ml
Procedure, shortened: (§1)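 HIV-1 protease inhibition was measured with a commercial HIV protease assay kit, which supplied both the enzyme and the reagents. Acetyl pepstatin from the same kit served as the positive control. The assay was run and percent inhibition calculated by a previously published procedure. Fractions were tested at 100 µg/mL.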

[2] = target: Protease (Human immunodeficiency virus 1, UniProt Q9YQ12); experiment: Inhibition of HIV1 protease; procedure, shortened: as §1
Protease, sequence (Q9YQ12 whole entry): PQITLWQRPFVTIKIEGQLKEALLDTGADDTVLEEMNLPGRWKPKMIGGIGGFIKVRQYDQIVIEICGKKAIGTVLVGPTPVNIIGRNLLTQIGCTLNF

Protease (Human immunodeficiency virus 1), sequence (Q9YQ12 as listed by the source): as the sequence (Q9YQ12 whole entry) above

`CC(C)=CCC[C@H](C(=O)O)[C@@H]1CC[C@]2(C)C3=CC[C@H]4C(C)(C)C(=O)CC[C@]4(C)[C@H]3CC[C@@]12C` was tested, and the inhibition [1] was 90% and the IC50 [2] was 44 µM.
`CC1(C)CC[C@]2(C(=O)O)CC[C@]3(C)C(=CC[C@@H]4[C@@]5(C)CC[C@H](O)C(C)(C)[C@@H]5CC[C@]43C)[C@@H]2C1` [OLEANOLIC_ACID] showed an inhibition [1] of 96% and an IC50 [2] of 21.9 µM.
In the case of `CC(C)=CCC[C@H](C(=O)O)[C@@H]1CC[C@]2(C)C3=CC[C@@H]4[C@](C)(CC[C@H](O)[C@]4(C)CO)[C@H]3CC[C@@]12C`, the inhibition [1] is reported as 53% and the IC50 [2] is reported as 212 µM.
With `Oc1cc(O)c2c(c1)O[C@@]1(c3cc(O)c(O)c(O)c3)Oc3cc(O)c4c(c3[C@@H]2[C@H]1O)O[C@H](c1ccc(O)c(O)c1)[C@H](O)C4` the inhibition [1] was 89% and the IC50 [2] was 118 µM.
For `CC(=O)N[C@H](C(=O)N[C@H](C(=O)N[C@@H](CC(C)C)[C@@H](O)CC(=O)N[C@@H](C)C(=O)N[C@@H](CC(C)C)[C@@H](O)CC(=O)O)C(C)C)C(C)C` [ACETYLPEPSTATIN], the inhibition [1] was 100% and the IC50 [2] was 0.233 µM.
`CC(=O)OC[C@@]1(C)C(=O)CC[C@@]2(C)[C@H]1CC=C1[C@@H]2CC[C@@]2(C)[C@H]([C@H](CCC=C(C)C)C(=O)O)CC[C@]12C` showed an inhibition [1] of 26% and an IC50 [2] of over 195 µM.
For `CC(C)=CCC[C@H](C(=O)O)[C@@H]1CC[C@]2(C)C3=CC[C@@H]4[C@](C)(CCC(=O)[C@]4(C)CO)[C@H]3CC[C@@]12C` [XANTHOCERASIC ACID], the inhibition [1] was 14% and the IC50 [2] was over 212 µM.
For `CC(C)=CCC[C@H](C(=O)O)[C@@H]1CC[C@]2(C)C3=CC[C@H]4C(C)(C)[C@@H](O)CC[C@]4(C)[C@H]3CC[C@@]12C`, the inhibition [1] was 50% and the IC50 [2] was 219 µM.
With `CC(C)=CCC[C@H](C(=O)O)[C@@H]1CC[C@]2(C)C3=CC[C@@H]4[C@](C)(CC[C@@H](O)[C@]4(C)CO)[C@H]3CC[C@@]12C` the inhibition [1] was 26% and the IC50 [2] was over 212 µM.
`Oc1cc(O)c2c(c1)O[C@@]1(c3ccc(O)c(O)c3)Oc3cc(O)c4c(c3[C@@H]2[C@H]1O)O[C@H](c1ccc(O)c(O)c1)[C@H](O)C4` [PROANTHOCYANIDIN A2] showed an inhibition [1] of -2% and an IC50 [2] of over 173 µM.
`C=C(CC[C@@H](C)[C@H]1CC[C@@]2(C)[C@@H]3CC[C@H]4C(C)(C)[C@@H](O)CC[C@@]45C[C@@]35CC[C@]12C)C(C)C` was tested, and the inhibition [1] was 19% and the IC50 [2] was over 227 µM.

Source: ChEMBL document CHEMBL1155677, “Inhibitory effects on HIV-1 protease of constituents from the wood of Xanthoceras sorbifolia” (J Nat Prod, 2000)
